According to ChEMBL document CHEMBL5226368, “1H NMR-Based Biochemometric Analysis of Morus alba Extracts toward a Multipotent Herbal Anti-Infective” (J Nat Prod, 2023):
Calls of active or inactive are those of the source.

Legend:
Type in all cases: functional, organism-based
Details in all cases: dose 1-10 µM
Influenza B virus [1] = experiment: Antiviral activity against oseltamivir resistant Influenza B virus B/2791/18 (Victoria) infected in MDCK cells assessed as reduction in plaque number at 1 to 10 uM pre-infected with cell for 1 hrs followed by compound addition and measured after 72 hrs by plaque reduction assay
In short: (§1)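 Confluent MDCK monolayers were inoculated at 37 °C for 1 h with virus suspension, either alone or with serial half-log sample dilutions (1, 3.16, 10), in duplicate. The inoculum was aspirated and replaced with serum-free test medium containing 2 µg/mL trypsin, 0.4% agar and the same sample concentrations. Plaques were counted and IC50 was derived by a four-parameter logistic fit (n = 3).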

Influenza A virus [2] = experiment: Antiviral activity against oseltamivir resistant Influenza A virus A/1690/19 (H1N1) infected in MDCK cells assessed as reduction in plaque number at 1 to 10 uM pre-infected with cell for 1 hrs followed by compound addition and measured after 72 hrs by plaque reduction assay; in short: as §1
Influenza A virus [3] = experiment: Antiviral activity against oseltamivir resistant Influenza A virus A/1519/19 (H1N1) infected in MDCK cells assessed as reduction in plaque number at 1 to 10 uM pre-infected with cell for 1 hrs followed by compound addition and measured after 72 hrs by plaque reduction assay; in short: as §1
Influenza B virus [4] = experiment: Antiviral activity against oseltamivir resistant Influenza B virus B/3449/18 (Yamagata) infected in MDCK cells assessed as reduction in plaque number at 1 to 10 uM pre-infected with cell for 1 hrs followed by compound addition and measured after 72 hrs by plaque reduction assay; in short: as §1
Influenza A virus [5] = experiment: Antiviral activity against oseltamivir resistant Influenza A virus A/2588/19 (H3N2) infected in MDCK cells assessed as reduction in plaque number at 1 to 10 uM pre-infected with cell for 1 hrs followed by compound addition and measured after 72 hrs by plaque reduction assay; in short: as §1

Measured: Activity

CC(C)=CCCC1=C[C@H](c2c(O)cc3c(c2O)C(=O)C[C@@H](c2ccc(O)cc2O)O3)[C@@H](C(=O)c2ccc(O)cc2O)[C@H](c2ccc(O)cc2O)C1
active: Influenza B virus [1] | Influenza A virus [2] | Influenza A virus [3] | Influenza B virus [4] | Influenza A virus [5]

CC(C)=CC[C@]12Oc3cc(O)c([C@H]4C=C(C)C[C@H](c5ccc(O)cc5O)[C@H]4C(=O)c4ccc(O)cc4O)c(O)c3C(=O)[C@@]1(O)Oc1cc(O)ccc12 [SANGGENON C]
active: Influenza B virus [1] | Influenza A virus [2] | Influenza A virus [3] | Influenza B virus [4] | Influenza A virus [5]
